A selection: hits, their analogues and other compounds. The true share with any hit is near 2.5%.
PfG6PD inh = PfG6PD (Plasmodium falciparum) enzyme inhibition; PfGluPho enzyme, NADPH resazurin-diaphorase fluorescence; inhibition, % at 20 µM; actives 0.78% (n = 350,000); AID 504690;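 active = inhibition reaching at least a set limit at 20 µM in the primary screen, cut at about 59% in these data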
EP2 mod = modulators of human EP2 prostaglandin E2 receptor; P43116; EP2-expressing cells, cAMP HTRF FRET, PGE2 co-stimulation; induction, % at 25 µM; actives 0.83% (n = 260,000);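 active = compounds whose cAMP rise, as percent of the full-agonist control response, exceeds 60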;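 also: rat C6 glioma line stably carrying human EP2 under a CMV promoter; the protocol text gives 20 µM as final concentration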
Target sequence (P43116 whole entry, looked up): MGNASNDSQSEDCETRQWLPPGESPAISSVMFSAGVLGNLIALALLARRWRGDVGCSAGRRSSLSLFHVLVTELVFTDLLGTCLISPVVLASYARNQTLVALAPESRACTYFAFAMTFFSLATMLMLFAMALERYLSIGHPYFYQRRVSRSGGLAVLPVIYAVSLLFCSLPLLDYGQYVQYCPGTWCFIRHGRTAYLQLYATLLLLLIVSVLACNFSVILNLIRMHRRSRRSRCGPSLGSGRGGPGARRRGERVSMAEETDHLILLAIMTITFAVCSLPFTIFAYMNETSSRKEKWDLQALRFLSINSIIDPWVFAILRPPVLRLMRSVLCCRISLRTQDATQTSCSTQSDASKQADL
HKDC1 inh = blocks human hexokinase HKDC1 activity; recombinant HKDC1, G6PDH/diaphorase resazurin coupled fluorescence; actives 0.16% (n = 340,000); AID 493160; inhibition, % at 20 µM;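 active = inhibition above about 35% when tested at 20 µM, limit read from the data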
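Material: recombinant HKDC1 hexokinase; Amount: HKDC1 at 5 µg/mL; Medium: Tris pH 8.0 buffer with MgCl2, Tween-20, BSA, BME; Schedule: 90 min reaction incubation at room temperature, dark; Technique: coupled resazurin fluorescence, excitation 525 nm, emission 613 nm.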
PHOSPHO1 block = PHOSPHO1 (human) inhibition. inhibition, % at 13.3 µM. Q8TCT1. recombinant PHOSPHO1, absorbance phosphatase assay. actives 1.1% (n = 290,000). AID 1565; in the data active = inhibition above about 60%
Target sequence (Q8TCT1 whole entry, looked up): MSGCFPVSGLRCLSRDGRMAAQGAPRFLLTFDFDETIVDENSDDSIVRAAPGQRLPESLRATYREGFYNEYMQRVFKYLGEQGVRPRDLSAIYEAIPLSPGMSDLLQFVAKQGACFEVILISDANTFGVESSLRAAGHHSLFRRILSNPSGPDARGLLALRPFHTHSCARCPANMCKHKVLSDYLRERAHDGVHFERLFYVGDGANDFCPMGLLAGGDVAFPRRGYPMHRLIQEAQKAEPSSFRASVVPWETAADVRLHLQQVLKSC
Tb hexokinase = T. brucei hexokinase 1 inhibition; recombinant TbHK1, G6PDH-coupled NADH A340; inhibition, % at 10 µM; actives 0.11% (n = 220,000); AID 1430;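 active = inhibition of 50% or more in the single-dose primary screen; inactive = inhibition below 50%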
PGE2 EP2 inh = EP2 receptor (human) inhibition; P43116; C6 glioma cells expressing human EP2, cAMP TR-FRET; cells stimulated with saturating PGE2; inhibition, % at 25 µM; actives 0.52% (n = 260,000); AID 1422;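 active = percent inhibition above 40 after rounding to a whole number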;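 also: rat C6 glioma host cells with rolipram phosphodiesterase inhibitor present; the protocol text gives 20 µM as final concentration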
PfGluPho conf = confirmation of Plasmodium falciparum G6PD inhibitors. actives 34% (n = 2,400). recombinant PfGluPho, NADPH-diaphorase-resazurin fluorescence. inhibition, % at 20 µM. shares compounds with PfG6PD inh;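 active = inhibition of at least 50% at 20 µM in any single replicate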
Diaphorase 10uM = inhibits diaphorase or oxidizes, flagging false PfG6PD hits | shares compounds with PfG6PD inh | diaphorase-coupled resazurin reduction, fluorescence, NADPH 10 uM | inhibition, % at 20 µM | actives 39% (n = 820) | AID 504862;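 active = average inhibition reaching 50% or more with the compound at 20 µM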;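 also: resorufin red fluorescence formed as diaphorase reduces resazurin using NADPH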
Diaph ctr 30uM = counter-screen for P. falciparum G6PD inhibitors: diaphorase inhibitors, oxidizers | Diaphorase/resazurin coupled assay, resorufin fluorescence, 30 uM NADPH | shares compounds with PfG6PD inh | inhibition, % at 20 µM | actives 29% (n = 820);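 active = inhibition averaging 50% or more, tested at 20 µM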
Hits are given with their value; n = inactive; x = not tested or not shown.

SMILES | PfG6PD inh | EP2 mod | HKDC1 inh | PHOSPHO1 block | Tb hexokinase | PGE2 EP2 inh | PfGluPho conf | others
CCNC(=S)N(Cc1ccccc1)Cc1cc2cc(OC)ccc2[nH]c1=O | x | n | x | x | x | n | x
CC(=O)C1CCC2C3CC(C)C4(O)CC(=O)CCC4(C)C3C(O)CC12C (stereo not given) | n | x | n | x | x | x | x
Cc1ccc(SCCC(=O)N/N=C/c2ccccc2O)cc1 | 76.9 | n | n | n | n | n | n
Cc1c(Cc2ccc3c(c2)OCO3)sc(NC(=O)c2cccc3ccccc23)c1C(N)=O | 86.5 | n | n | n | n | n | n
C#CCCc1cscc1/C=[N+](\[O-])c1ccc(C(=O)OCC)cc1 | 116.2 | x | n | x | x | x | 103.0 | Diaphorase 10uM=n;Diaph ctr 30uM=n
c1cncc(CNc2ccc3c(c2)OCO3)c1 | 67.8 | n | n | n | n | n | 58.1 | Diaphorase 10uM=n;Diaph ctr 30uM=n
CCC(=O)Nc1cc(NC(=O)CSc2nnc3c4c5c(sc4nc(C)n23)CCCC5)ccc1C | x | n | x | x | x | n | x
Cc1nc2c(c(=O)[nH]1)CCN(C(=O)c1cc(C3CC3)nc3ccccc13)C2 | x | n | x | x | x | n | x
CCN(CC)c1ccc(NC(=O)c2cccc(C)c2)cc1S(=O)(=O)Nc1ccccc1OC | 73 | n | n | n | n | n | 54 | Diaphorase 10uM=n;Diaph ctr 30uM=n
Cc1ccc2c(c1)C(O)CC1(CCN(CC(O)c3ccc4ccccc4c3)CC1)O2 (stereo not given) | x | n | x | x | x | n | x
CCn1c(CNc2cccc(Cl)c2)nnc1SCC(=O)Nc1cc(Cl)ccc1OC | x | n | x | x | x | n | x
O=S(=O)(Nc1cccc2ncccc12)c1cccs1 | 99 | n | n | n | n | n | 61 | Diaphorase 10uM=62;Diaph ctr 30uM=56
c1ccc(-c2nc3ccccc3[nH]2)cc1 | n | x | n | n | x | x | x
CCSc1nnc(Nc2ccc(C)cc2)s1 | 65.7 | n | n | n | n | n | n
O=C1Nc2cc(C(=O)NCCN3CCCCCC3)ccc2S/C1=C/c1ccccc1F | 99.0 | x | x | x | x | x | n
CCN(Cc1ccccc1)Cc1nc(CCc2ccccc2)no1 | n | n | n | n | n | n | x
CC[C@H](Cn1nc(-c2ccoc2C)oc1=O)NC(=O)CC1CCCC1 | x | n | x | x | x | n | x
Cn1cc([N+](=O)[O-])c(C(=O)Nc2ccc3nc(-c4ccccc4)[nH]c3c2)n1 | 62.3 | n | n | n | n | n | n
C=CCNC(=O)c1sc(=S)n(-c2ccc(C(=O)OCC)cc2)c1N | 68.5 | n | n | n | n | n | n
O=C(COc1ccc(CN2CCC(O)(c3ccccc3)C2)cc1)N1CCOCC1 (stereo not given) | x | n | x | x | x | n | x
CCOc1ccc2c(c1)n([O-])c1c([n+]2=O)CCCC1 | 98.6 | n | n | n | n | n | n
O=C(c1cc(COc2ccc3ncccc3c2)on1)N1CCCC(O)C1 (stereo not given) | n | n | n | n | n | n | x
COc1ccc2c(Cl)c(C(=O)Nc3ccccc3C#N)sc2c1 | x | n | x | x | x | n | x
CC(C(=O)Nc1cc([N+](=O)[O-])ccc1Cl)N1CCN(c2ccc(O)cc2)CC1 (stereo not given) | 60 | n | n | n | n | n | n
Clc1cccc(Cl)c1CNc1ccc(N2CCCC2)cc1 | 96.3 | n | n | n | n | n | 54.6 | Diaphorase 10uM=n;Diaph ctr 30uM=n
SMILES | PfG6PD inh | EP2 mod | HKDC1 inh | PHOSPHO1 block | Tb hexokinase | PGE2 EP2 inh | PfGluPho conf | others
CC1(C)Cc2c(C#N)c(N)n(-c3ccccc3)c(=S)c2CO1 | n | n | n | n | n | n | x
Cc1cc(C(=O)Nc2nnc(C(F)(F)F)s2)cs1 | 118.7 | n | n | n | n | n | 82.0 | Diaphorase 10uM=77.3;Diaph ctr 30uM=72.0
COc1cc(CNc2ccc(N3CCCC3)cc2)ccc1OCc1ccccc1F | 97.4 | n | n | n | n | n | 59.3 | Diaphorase 10uM=n;Diaph ctr 30uM=n
CN1CCN(CCCNN)CC1 | x | n | x | x | x | n | x
CCOC(=O)C1=C(C)Nc2ccc(C)cc2S1 | n | n | n | n | n | n | x
CC1=CC(C)(C)Nc2ccc(OC(=O)CN3C(=O)c4cccc5cccc(c45)C3=O)cc21 | 91.1 | n | n | n | n | x | 85.4 | Diaphorase 10uM=n;Diaph ctr 30uM=n
Cc1ccc2nc(SCC(=O)c3ccc(Cl)s3)[nH]c2c1 | 61.5 | n | n | n | n | n | n
COc1ccc(Cl)cc1/C=N/NC(=O)c1c(-c2ccccc2)noc1C | 127.5 | x | n | n | x | x | 98.9 | Diaphorase 10uM=96.2;Diaph ctr 30uM=83.3
COc1ccc(NC(=O)N(C2CCCCC2)C(C)c2cccnc2)c(OC)c1 (stereo not given) | n | n | n | n | n | n | x
CCc1ccc(Nc2n[n+](-c3ccccc3)c(-c3c(Cl)cccc3Cl)s2)cc1 | 80.3 | x | n | n | x | x | n
COc1ccc(C(=O)Nc2ccc(Cl)c(S(=O)(=O)Nc3ccccc3OC)c2)cc1 | n | n | n | n | n | n | x
O=C1/C(=N\S(=O)(=O)c2cccs2)C([n+]2cccc(Cc3ccccc3)c2)=C([O-])c2ccccc21 | 63 | n | n | n | n | n | n
COc1ccc(-c2cn3c(C)c(C(=O)Nc4cccc(NC(C)=O)c4)sc3n2)cc1 | n | n | n | n | n | n | x
O=C(Nc1ccc(F)cc1F)Nc1sccc1-c1nc2ccccc2s1 | 81 | n | n | n | n | n | n
Cn1c(=O)n(C)c2cc(CN(Cc3cccc(F)c3)CC3CCCO3)ccc21 (stereo not given) | x | n | x | x | x | n | x
CC(C)(C)c1ccc(C(=O)NC(=S)NCc2ccco2)cc1 | n | x | n | n | x | x | x
c1csc(-c2nn3c(Cn4cnc5ccccc54)nnc3s2)c1 | 75.2 | n | n | 83.0 | n | n | n
CC(C(=O)NCC(=O)Nc1ccc(F)c(F)c1F)N1CCN(c2ccc(O)cc2)CC1 (stereo not given) | 70 | x | n | x | x | x | n
CCOc1cc(C2CC(=O)N3CN(C4CCCCC4)CSC3=C2C#N)ccc1O (stereo not given) | 76.2 | n | n | n | n | n | n
Nc1cc(N)c(OCC(F)(F)F)cc1OCC(F)(F)F | 99.1 | n | n | n | n | n | 93.5 | Diaphorase 10uM=n;Diaph ctr 30uM=n
Cc1cc(C)c2cc(C#N)c(SCC(=O)NCc3ccco3)nc2c1 | n | n | n | n | n | x | x
CCOc1ccc(NC(=O)CSc2nc(-c3ccc(OC)c(OC)c3)cc(C(F)(F)F)n2)cc1 | x | n | x | x | x | n | x
CCCn1nnc(NC(=O)c2ccc(OCC)cc2)n1 | x | n | x | x | x | n | x
NC(=O)CSc1nnc(-c2ccccc2Br)n1-c1cccc(C(F)(F)F)c1 | 69.1 | n | n | n | n | n | 59.3 | Diaphorase 10uM=59.5;Diaph ctr 30uM=54.7
CN1CCSc2ccc(C(=O)NCc3cccc(F)c3)cc21 | 68.8 | x | n | n | x | x | n
CCOC(=O)c1c(NC(=O)C2CCCO2)sc(C(=O)OC(C)(C)C)c1C (stereo not given) | 63.1 | n | n | 83.2 | n | n | n
O=C(N/N=C/c1cccc(Br)c1)C1CC(=O)N(c2ccccc2)C1 (stereo not given) | 73.0 | x | n | n | x | x | n
CSc1ccc(C2Nc3cccc4cccc(c34)N2)cc1 | 63.6 | x | n | n | x | x | n
CCCn1c(SCC(=O)Nc2ccccc2CC)nnc1-c1ccoc1C | x | n | x | x | x | n | x
Oc1ccc(N2CCN(Cc3cc4c(cc3Br)OCCO4)CC2)cc1 | 74 | x | n | n | x | x | n

Screens: PubChem, several laboratories
